Assay results as given in ChEMBL document CHEMBL4422687, “Highly potent and selective aryl-1,2,3-triazolyl benzylpiperidine inhibitors toward butyrylcholinesterase in Alzheimer's disease” (Bioorg Med Chem, 2019).
Activity calls are given as the source filed them. The calls are words filed in the database; no cut-off is given here.

What was measured:
[1] = biological target: T1, Cholinesterase (Homo sapiens, UniProt P06276); assay: Inhibition of recombinant human BuChE using butyrylthiocholine iodide as substrate preincubated for 5 mins followed by substrate addition and measured for 5 mins by Ellman's method
T1 sequence (P06276 whole entry): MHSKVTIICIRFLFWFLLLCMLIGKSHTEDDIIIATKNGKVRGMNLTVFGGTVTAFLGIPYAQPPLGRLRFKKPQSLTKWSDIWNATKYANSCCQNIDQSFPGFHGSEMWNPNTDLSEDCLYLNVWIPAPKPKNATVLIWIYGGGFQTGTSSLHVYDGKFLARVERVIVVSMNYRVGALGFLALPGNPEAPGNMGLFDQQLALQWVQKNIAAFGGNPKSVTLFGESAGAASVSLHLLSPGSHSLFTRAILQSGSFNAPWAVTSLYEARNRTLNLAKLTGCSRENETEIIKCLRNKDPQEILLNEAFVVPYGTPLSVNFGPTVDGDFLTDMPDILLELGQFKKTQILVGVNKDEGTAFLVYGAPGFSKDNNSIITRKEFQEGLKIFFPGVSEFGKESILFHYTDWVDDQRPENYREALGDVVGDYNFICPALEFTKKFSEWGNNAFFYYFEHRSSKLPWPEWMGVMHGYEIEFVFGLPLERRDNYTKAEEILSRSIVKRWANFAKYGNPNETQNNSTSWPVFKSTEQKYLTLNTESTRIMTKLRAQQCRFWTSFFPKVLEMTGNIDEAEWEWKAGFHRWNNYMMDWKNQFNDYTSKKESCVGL

[2] = organism: Homo sapiens; assay: Selectivity ratio of IC50 for recombinant human AChE to IC50 for recombinant human BuChE
[3] = system: SH-SY5Y; assay: Cytotoxicity against human SH-SY5Y cells assessed as reduction in cell viability at BuChE IC50 after 24 hrs by XTT assay; type: cell-based
In short: (§1)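 SH-SY5Y human neuroblastoma cells were treated with seven concentrations of each compound. Viability was read by XTT colorimetric assay after a 24 h or 120 h recovery period.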

[4] = biological target: Acetylcholinesterase (Homo sapiens, UniProt P22303); assay: Inhibition of recombinant human AChE using acetylthiocholine iodide as substrate preincubated for 5 mins followed by substrate addition and measured for 5 mins by Ellman's method
Chain of Acetylcholinesterase (P22303 whole entry): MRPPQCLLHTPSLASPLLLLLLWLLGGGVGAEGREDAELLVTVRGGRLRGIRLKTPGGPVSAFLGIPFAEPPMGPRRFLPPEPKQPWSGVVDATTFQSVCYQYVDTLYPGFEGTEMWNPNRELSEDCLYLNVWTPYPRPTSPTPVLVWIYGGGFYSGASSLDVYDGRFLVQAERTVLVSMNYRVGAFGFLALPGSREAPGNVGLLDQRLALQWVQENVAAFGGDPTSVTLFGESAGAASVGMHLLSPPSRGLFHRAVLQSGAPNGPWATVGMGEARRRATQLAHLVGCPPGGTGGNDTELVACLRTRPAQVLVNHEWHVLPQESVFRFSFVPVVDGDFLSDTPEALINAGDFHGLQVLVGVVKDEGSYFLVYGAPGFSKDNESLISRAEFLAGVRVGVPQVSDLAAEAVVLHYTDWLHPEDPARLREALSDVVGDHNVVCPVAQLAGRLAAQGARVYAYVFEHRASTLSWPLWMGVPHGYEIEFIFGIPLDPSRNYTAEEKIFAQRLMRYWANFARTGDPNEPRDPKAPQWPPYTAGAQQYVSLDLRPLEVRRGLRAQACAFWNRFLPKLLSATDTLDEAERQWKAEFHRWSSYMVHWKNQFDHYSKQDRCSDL

[5] = biological target: T1, Cholinesterase; assay: Potency index, ratio of donepezil IC50 to test compound IC50 for recombinant human BuChE
[6] = biological target: T1, Cholinesterase; assay: Mixed-type inhibition of recombinant human BuChE using varying levels of butyrylthiocholine iodide as substrate by Lineweaver-burk plot analysis
[7] = system: SH-SY5Y; assay: Cytotoxicity against human SH-SY5Y cells assessed as reduction in cell viability at 2.5 uM after 24 hrs by XTT assay; type: cell-based
[8] = system: SH-SY5Y; assay: Cytotoxicity against human SH-SY5Y cells assessed as reduction in cell viability at BuChE IC50 after 120 hrs by XTT assay; type: cell-based; in short: as §1
[9] = system: SH-SY5Y; assay: Cytotoxicity against human SH-SY5Y cells assessed as reduction in cell viability at 80 uM after 24 hrs by XTT assay; type: cell-based
[10] = system: SH-SY5Y; assay: Cytotoxicity against human SH-SY5Y cells assessed as reduction in cell viability at 39.6 nM after 24 hrs by XTT assay; type: cell-based; conditions: 0.0396 µM
[11] = system: SH-SY5Y; assay: Cytotoxicity against human SH-SY5Y cells assessed as reduction in cell viability at 40 uM after 24 hrs by XTT assay; type: cell-based

SMILES	IC50 [1] [µM]	Activity [3]	IC50 [4] [µM]	also measured
CC(=O)N[C@@H](Cn1cc(-c2ccccc2)nn1)C(=O)NCC1CCN(Cc2ccccc2)CC1	0.00017	Non-Toxic	> 10	Ratio IC50 [2]: > 58000; Ratio IC50 [5]: 53000; inhibition [6]: Active
O=C(Cc1c[nH]c2ccccc12)NCc1cn(CC2CCN(Cc3ccccc3)CC2)nn1	5.3		> 10	
COc1cc2c(cc1OC)C(=O)C(Cc1cn(CC3CCN(Cc4ccccc4)CC3)nn1)C2 (stereo not drawn)	> 10		4.92	
c1ccc(CN2CCC(Cn3cc(CSc4nc5ccccc5[nH]4)nn3)CC2)cc1	0.065		7.33	
O=C1c2ccccc2C(=O)N1Cc1cn(CC2CCN(Cc3ccccc3)CC2)nn1	> 10		4.9	
CCOc1ccc2[nH]c(SCc3cn(CC4CCN(Cc5ccccc5)CC4)nn3)nc2c1	1.91		6.9	
CC(=O)N[C@@H](CCCCn1cc(-c2ccccc2)nn1)C(=O)NCC1CCN(Cc2ccccc2)CC1	1.02	Non-Toxic	> 10	Activity [7]: Toxic; Ratio IC50 [5]: 9; Activity [8]: Non-Toxic; Activity [9]: Toxic
c1ccc(CN2CCC(Cn3cc(CNc4ncnc5ccccc45)nn3)CC2)cc1	2.95		4.22	
N[C@@H](Cn1cc(-c2ccccc2)nn1)C(=O)NCC1CCN(Cc2ccccc2)CC1	0.0099	Non-Toxic	> 10	Activity [10]: Toxic; inhibition [6]: Active; Activity [8]: Non-Toxic
COc1cc2ncnc(NCc3cn(CC4CCN(Cc5ccccc5)CC4)nn3)c2cc1OC	> 10		3.94	
N[C@@H](CCCCn1cc(-c2ccccc2)nn1)C(=O)NCC1CCN(Cc2ccccc2)CC1	0.97	Non-Toxic	> 10	Activity [8]: Non-Toxic; Activity [11]: Toxic
